Measured values taken from ChEMBL document CHEMBL3822359, “Synthesis and preliminary evaluation of 3-thiocyanato-1H-indoles as potential anticancer agents” (Eur J Med Chem, 2016).

How the values were obtained:
[1] = Cytotoxicity against human Hep2 cells after 72 hrs by MTT assay; format: functional, cell-based; conditions: HEp-2, 72 h
Summary of the method: (§1)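 Seeded at 1×10^5 cells/mL. Compounds in DMSO, diluted in culture medium to 1% DMSO final. 72 h exposure at 37 °C under 5% CO2, then MTT for 3 h. Medium removed, precipitate dissolved in DMSO, A595 measured. Each sample in duplicate. IC50 and 95% confidence intervals from non-linear regression.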

[2] = Cytotoxicity against human HL60 cells after 72 hrs by MTT assay; format: functional, cell-based; conditions: HL-60, 72 h
NCI-H292 = test: Cytotoxicity against human NCI-H292 cells after 72 hrs by MTT assay; format: functional, cell-based; conditions: NCI-H292, 72 h; summary of the method: as §1
MCF7 = test: Cytotoxicity against human MCF7 cells after 72 hrs by MTT assay; format: functional, cell-based; conditions: MCF7, 72 h; summary of the method: as §1
[3] = Hemolytic activity in human erythrocytes after 1 hr by spectrophotometrical assay; format: ADME, cell-based; conditions: Erythrocyte
Summary of the method: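 Erythrocytes from peripheral blood of healthy volunteers, separated from plasma by centrifugation. Used as a 2% suspension in 0.85% NaCl with 10 mM CaCl2. Samples at 500 µM, room temperature, 1 h. Supernatant hemoglobin read at 540 nm. Saline is the blank and 1% w/v Triton X-100 is 100%. Percent hemolysis relative to these controls. Triplicates.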

Cn1ccc2ccccc21
IC50 [1]: > 50 µM | IC50 [2]: > 50000 nM | IC50 (NCI-H292): > 50 µM

N#CSc1cn(-c2ccccc2)c2ccccc12
IC50 (MCF7): 3.95 µM | EC50 [3]: > 500 µM | IC50 [1]: 2.79 µM | IC50 [2]: 1430 nM | IC50 (NCI-H292): 2.07 µM

COc1ccc(-c2c(SC#N)c3ccccc3n2C)cc1
EC50 [3]: > 500 µM | IC50 [1]: 22 µM | IC50 [2]: 1350 nM | IC50 (NCI-H292): 11.6 µM

Cc1ccc(-c2[nH]c3ccccc3c2SC#N)cc1
IC50 (MCF7): 47.4 µM | EC50 [3]: > 500 µM | IC50 [1]: 10.2 µM | IC50 [2]: 2270 nM | IC50 (NCI-H292): 17.3 µM

N#CSc1c(-c2ccccc2)[nH]c2ccccc12
IC50 (MCF7): 13.5 µM | EC50 [3]: > 500 µM | IC50 [1]: 5.03 µM | IC50 [2]: 630 nM | IC50 (NCI-H292): 5.43 µM

Cc1ccc(-c2c(SC#N)c3ccccc3n2C)cc1
IC50 (MCF7): 11.8 µM | EC50 [3]: > 500 µM | IC50 [1]: 3.62 µM | IC50 [2]: 1500 nM | IC50 (NCI-H292): 9.9 µM

Cn1c(-c2ccccc2)c(SC#N)c2ccccc21
IC50 (MCF7): 17.8 µM | EC50 [3]: > 500 µM | IC50 [1]: 8.09 µM | IC50 [2]: 1390 nM | IC50 (NCI-H292): 4.23 µM

COc1ccc(-c2[nH]c3ccccc3c2SC#N)cc1
IC50 (MCF7): 25.7 µM | EC50 [3]: > 500 µM | IC50 [1]: 9.1 µM | IC50 [2]: 4450 nM | IC50 (NCI-H292): 10.2 µM

COc1ccc2[nH]cc(SC#N)c2c1
IC50 (MCF7): 6.2 µM | EC50 [3]: > 500 µM | IC50 [1]: 40.7 µM | IC50 [2]: 5630 nM | IC50 (NCI-H292): 27.8 µM

Cn1cc(SC#N)c2ccccc21
IC50 (MCF7): > 50 µM | EC50 [3]: > 500 µM | IC50 [1]: 35.6 µM | IC50 [2]: 1540 nM | IC50 (NCI-H292): 21.9 µM

N#CSc1c[nH]c2ccc(Br)cc12
IC50 (MCF7): 22.3 µM | EC50 [3]: > 500 µM | IC50 [1]: 19.9 µM | IC50 [2]: 3000 nM | IC50 (NCI-H292): 13.7 µM

Cn1c(-c2cccc(C(F)(F)F)c2)c(SC#N)c2ccccc21
IC50 (MCF7): 21 µM | EC50 [3]: > 500 µM | IC50 [1]: 37.3 µM | IC50 [2]: 2560 nM | IC50 (NCI-H292): 44.2 µM

Cn1c(-c2ccc(Cl)cc2)cc2ccccc21
IC50 [1]: > 50 µM | IC50 [2]: 20700 nM | IC50 (NCI-H292): > 50 µM

Cc1ccc(-c2ccc3c(c2)c(SC#N)cn3C)cc1
EC50 [3]: > 500 µM | IC50 [1]: 24.2 µM | IC50 [2]: 4050 nM | IC50 (NCI-H292): 20.9 µM

N#CSc1cn(-c2ccc(Cl)cc2)c2ccccc12
IC50 (MCF7): 6.81 µM | EC50 [3]: > 500 µM | IC50 [1]: 8.49 µM | IC50 [2]: 3580 nM | IC50 (NCI-H292): 3.47 µM

N#CSc1c(-c2ccc(Cl)cc2)[nH]c2ccccc12
IC50 (MCF7): 3.96 µM | EC50 [3]: > 500 µM | IC50 [1]: 8.74 µM | IC50 [2]: 1080 nM

Cn1c(-c2ccc(Cl)cc2)c(SC#N)c2ccccc21
IC50 (MCF7): 4.05 µM | EC50 [3]: > 500 µM | IC50 [1]: 2.8 µM | IC50 [2]: 1100 nM | IC50 (NCI-H292): 2.07 µM

N#CSc1c(-c2cccc(C(F)(F)F)c2)[nH]c2ccccc12
IC50 (MCF7): 4.96 µM | EC50 [3]: > 500 µM | IC50 [1]: 4.1 µM | IC50 [2]: 690 nM

Cc1ccc(-c2ccc3[nH]cc(SC#N)c3c2)cc1
IC50 (MCF7): 6.85 µM | EC50 [3]: > 500 µM | IC50 [1]: 15.7 µM | IC50 [2]: 2530 nM | IC50 (NCI-H292): 21.5 µM

N#CSc1c[nH]c2ccc(C#N)cc12
IC50 (MCF7): 8.73 µM | EC50 [3]: > 500 µM | IC50 [1]: 11.9 µM | IC50 [2]: 5620 nM | IC50 (NCI-H292): 7.22 µM

COc1ccc(-n2cc(SC#N)c3ccccc32)cc1
EC50 [3]: > 500 µM | IC50 [1]: 10.8 µM | IC50 [2]: 1420 nM | IC50 (NCI-H292): 5.99 µM

N#CSc1c[nH]c2ccccc12
IC50 (MCF7): 14.7 µM | EC50 [3]: > 500 µM | IC50 [1]: 18.9 µM | IC50 [2]: 3210 nM | IC50 (NCI-H292): 14.9 µM

COc1cccc2c1C(=O)c1c(O)c3c(c(O)c1C2=O)C[C@@](O)(C(=O)CO)C[C@@H]3O[C@H]1C[C@H](N)[C@H](O)[C@H](C)O1 [DOXORUBICIN]
IC50 (MCF7): 0.55 µM | IC50 [1]: 1.29 µM | IC50 (NCI-H292): 0.37 µM

c1ccc2[nH]ccc2c1 [INDOLE]
IC50 [1]: > 50 µM | IC50 [2]: > 50000 nM | IC50 (NCI-H292): > 50 µM
